ChEMBL document CHEMBL1155468, “Syntheses and evaluation of anticonvulsant profile and teratogenicity of novel amide derivatives of branched aliphatic carboxylic acids with 4-aminobenzensulfonamide” (J Med Chem, 2010)
Activity calls are given as the source filed them. No cut-off for these calls is given here.

Experiments:
Mus musculus [1] = experiment: Teratogenic effect in SWV mouse assessed as live fetuses at 486 mg/kg, ip administered on morning of day 8 of gestation; format: toxicity, organism-based; set-up: dose 486 mg/kg, route intraperitoneal; settings: in vivo
Outline: (§1)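 SWV inbred mice: two-month-old nulligravid females mated overnight with males and checked for vaginal plugs next morning; gestation onset taken as 10 p.m. the previous night. On gestation day 8.5 each dam got one ip injection, 0.55–2.7 mmol/kg, in 25% aqueous Cremophor EL (vehicle controls dosed alike), 10 μL/g body weight. Litters and implants tallied; resorptions and live fetuses reported as counts with percentages.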

Mus musculus [2] = experiment: Teratogenic effect in SWV mouse assessed as resorptions at 148 mg/kg, ip administered on morning of day 8 of gestation; format: toxicity, organism-based; set-up: dose 148 mg/kg, route intraperitoneal; settings: in vivo; outline: as §1
Mus musculus [3] = experiment: Neurotoxicity in CF1 albino mouse assessed as motor impairment at 30 mg/kg, ip after 0.5 hrs; format: toxicity, organism-based; set-up: dose 30 mg/kg, route intraperitoneal; settings: in vivo
Mus musculus [4] = experiment: Teratogenic effect in SWV mouse assessed as resorptions at 486 mg/kg, ip administered on morning of day 8 of gestation; format: toxicity, organism-based; set-up: dose 486 mg/kg, route intraperitoneal; settings: in vivo; outline: as §1
Mus musculus [5] = experiment: Teratogenic effect in SWV mouse assessed as fetuses with neural tube deffects at 148 mg/kg, ip administered on morning of day 8 of gestation; format: toxicity, organism-based; set-up: dose 148 mg/kg, route intraperitoneal; settings: in vivo
Outline: (§2)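 Two-month-old nulligravid SWV females were mated overnight and checked for vaginal plugs the next morning; gestation onset was set at 10 p.m. the previous night. On gestation day 8.5, each dam received a single ip injection (0.55-2.7 mmol/kg range) or vehicle (25% aqueous Cremophor EL) at 10 μL/g body weight. Litters were scored for implants, resorptions, live and dead fetuses, and fetuses with neural tube defects.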

Mus musculus [6] = experiment: Teratogenic effect in SWV mouse assessed as fetuses with neural tube deffects at 294 mg/kg, ip administered on morning of day 8 of gestation; format: toxicity, organism-based; set-up: dose 294 mg/kg, route intraperitoneal; settings: in vivo; outline: as §2
Mus musculus [7] = experiment: Teratogenic effect in SWV mouse assessed as live fetuses at 148 mg/kg, ip administered on morning of day 8 of gestation; format: toxicity, organism-based; set-up: dose 148 mg/kg, route intraperitoneal; settings: in vivo; outline: as §2
Mus musculus [8] = experiment: Anticonvulsant activity in CF1 albino mouse assessed as inhibition of subcutaneous pentylenetetrazole-induced seizures at 100 mg/kg, ip after 0.5 hrs; format: functional, organism-based; set-up: dose 100 mg/kg
Outline: (§3)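 Adult male CF no. 1 albino mice (18-25 g) dosed ip with compound suspended in 0.5% methylcellulose (0.01 mL/g). Convulsant: pentylenetetrazol dissolved in 0.9% saline as a 0.85% solution for mice, given subcutaneously.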

Mus musculus [9] = experiment: Anticonvulsant activity in CF1 albino mouse assessed as inhibition of subcutaneous pentylenetetrazole-induced seizures at 100 mg/kg, ip after 4 hrs; format: functional, organism-based; set-up: dose 100 mg/kg; outline: as §3
Mus musculus [10] = experiment: Teratogenic effect in SWV mouse assessed as fetuses with neural tube deffects at 486 mg/kg, ip administered on morning of day 8 of gestation; format: toxicity, organism-based; set-up: dose 486 mg/kg, route intraperitoneal; settings: in vivo; outline: as §2
Rattus norvegicus [11] = organism: Rattus norvegicus; experiment: Protective index, ratio of TD50 for rat to ED50 for maximal electroshock-induced rat seizure model
Rattus norvegicus [12] = experiment: Neurotoxicity in Sprague-Dawley rat assessed as motor impairment at 30 mg/kg, po after 0.25 to 4 hrs; settings: in vivo
Mus musculus [13] = experiment: Neurotoxicity in CF1 albino mouse assessed as motor impairment at 30 mg/kg, ip after 4 hrs; format: toxicity, organism-based; set-up: dose 30 mg/kg, route intraperitoneal; settings: in vivo
Mus musculus [14] = experiment: Anticonvulsant activity in CF1 albino mouse assessed as inhibition of subcutaneous pentylenetetrazole-induced seizures at 30 mg/kg, ip after 4 hrs; format: functional, organism-based; set-up: dose 30 mg/kg; outline: as §3
Mus musculus [15] = experiment: Anticonvulsant activity in CF1 albino mouse assessed as inhibition of maximal electroshock-induced seizures at 300 mg/kg, ip after 0.5 hrs; format: functional, organism-based; set-up: dose 300 mg/kg
Outline: (§4)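 Test compounds suspended in 0.5% methylcellulose and given ip to adult male CF no. 1 albino mice (18-25 g) at 0.01 mL/g body weight before maximal electroshock challenge.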

Mus musculus [16] = experiment: Neurotoxicity in CF1 albino mouse assessed as motor impairment at 100 mg/kg, ip after 4 hrs; format: toxicity, organism-based; set-up: dose 100 mg/kg, route intraperitoneal; settings: in vivo
Mus musculus [17] = experiment: Anticonvulsant activity in CF1 albino mouse assessed as inhibition of maximal electroshock-induced seizures at 300 mg/kg, ip after 4 hrs; format: functional, organism-based; set-up: dose 300 mg/kg; outline: as §4
Mus musculus [18] = experiment: Anticonvulsant activity in CF1 albino mouse assessed as inhibition of maximal electroshock-induced seizures at 30 mg/kg, ip after 0.5 hrs; format: functional, organism-based; set-up: dose 30 mg/kg; outline: as §4
Mus musculus [19] = experiment: Anticonvulsant activity in CF1 albino mouse assessed as inhibition of maximal electroshock-induced seizures at 30 mg/kg, ip after 4 hrs; format: functional, organism-based; set-up: dose 30 mg/kg; outline: as §4
Rattus norvegicus [20] = experiment: Anticonvulsant activity in Sprague-Dawley rat assessed as inhibition of maximal electroshock-induced seizures at 30 mg/kg, po after 1 hr
Mus musculus [21] = experiment: Anticonvulsant activity in CF1 albino mouse assessed as inhibition of subcutaneous pentylenetetrazole-induced seizures at 30 mg/kg, ip after 0.5 hrs; format: functional, organism-based; set-up: dose 30 mg/kg; outline: as §3
Rattus norvegicus [22] = experiment: Anticonvulsant activity in Sprague-Dawley rat assessed as inhibition of maximal electroshock-induced seizures at 30 mg/kg, po after 2 hrs
Mus musculus [23] = experiment: Anticonvulsant activity in CF1 albino mouse assessed as inhibition of maximal electroshock-induced seizures at 100 mg/kg, ip after 4 hrs; format: functional, organism-based; set-up: dose 100 mg/kg; outline: as §4
Rattus norvegicus [24] = experiment: Anticonvulsant activity in Sprague-Dawley rat assessed as inhibition of maximal electroshock-induced seizures at 30 mg/kg, po after 4 hrs
Mus musculus [25] = experiment: Anticonvulsant activity in CF1 albino mouse assessed as inhibition of subcutaneous pentylenetetrazole-induced seizures at 300 mg/kg, ip after 4 hrs; format: functional, organism-based; set-up: dose 300 mg/kg; outline: as §3
Mus musculus [26] = experiment: Neurotoxicity in CF1 albino mouse assessed as motor impairment at 100 mg/kg, ip after 0.5 hrs; format: toxicity, organism-based; set-up: dose 100 mg/kg, route intraperitoneal; settings: in vivo
Mus musculus [27] = experiment: Anticonvulsant activity in CF1 albino mouse assessed as inhibition of maximal electroshock-induced seizures at 100 mg/kg, ip after 0.5 hrs; format: functional, organism-based; set-up: dose 100 mg/kg; outline: as §4
Mus musculus [28] = experiment: Teratogenic effect in SWV mouse assessed as resorptions at 294 mg/kg, ip administered on morning of day 8 of gestation; format: toxicity, organism-based; set-up: dose 294 mg/kg, route intraperitoneal; settings: in vivo; outline: as §1
Mus musculus [29] = experiment: Neurotoxicity in CF1 albino mouse assessed as motor impairment at 300 mg/kg, ip after 4 hrs; format: toxicity, organism-based; set-up: dose 300 mg/kg, route intraperitoneal; settings: in vivo
Mus musculus [30] = experiment: Neurotoxicity in CF1 albino mouse assessed as motor impairment at 300 mg/kg, ip after 0.5 hrs; format: toxicity, organism-based; set-up: dose 300 mg/kg, route intraperitoneal; settings: in vivo
Rattus norvegicus [31] = experiment: Anticonvulsant activity in Sprague-Dawley rat assessed as inhibition of maximal electroshock-induced seizures at 30 mg/kg, po after 30 mins
Mus musculus [32] = experiment: Teratogenic effect in SWV mouse assessed as live fetuses at 294 mg/kg, ip administered on morning of day 8 of gestation; format: toxicity, organism-based; set-up: dose 294 mg/kg, route intraperitoneal; settings: in vivo; outline: as §2
Rattus norvegicus [33] = experiment: Anticonvulsant activity in po dosed rat assessed as inhibition of maximal electroshock-induced seizures
Mus musculus [34] = experiment: Anticonvulsant activity in CF1 albino mouse assessed as inhibition of subcutaneous pentylenetetrazole-induced seizures at 300 mg/kg, ip after 0.5 hrs; format: functional, organism-based; set-up: dose 300 mg/kg; outline: as §3

Structure (SMILES) | Activity (Mus musculus [1]) [%] | Activity (Mus musculus [2]) [%] | Activity (Mus musculus [3]) | Activity (Mus musculus [4]) [%] | Activity (Mus musculus [6]) [%] | Activity (Mus musculus [7]) [%] | Activity (Mus musculus [8]) | Activity (Mus musculus [9]) | Activity (Mus musculus [10]) [%] | Ratio TD50/ED50 (Rattus norvegicus [11]) | Activity (Rattus norvegicus [12]) | Activity (Mus musculus [13]) | Activity (Mus musculus [14]) | Activity (Mus musculus [16]) | Activity (Mus musculus [17]) | Activity (Mus musculus [18]) | Activity (Mus musculus [19]) | Activity (Mus musculus [21]) | Activity (Rattus norvegicus [22]) | Activity (Rattus norvegicus [24]) | also measured
CCC(C)CC(=O)Nc1ccc(S(N)(=O)=O)cc1 (configuration not stated) | 32 | 10.6 | Non-toxic | 68 | 9.9 | 89.4 | inactive | inactive | 9.4 | >30.4 | Non-toxic | Non-toxic | inactive | Non-toxic | inactive | inactive | inactive | inactive | Active | Active | Activity (Mus musculus [5]): 1.1%; Activity (Mus musculus [15]): inactive; Activity (Rattus norvegicus [20]): Active; Activity (Mus musculus [23]): inactive; Activity (Mus musculus [25]): inactive; Activity (Mus musculus [26]): Non-toxic; Activity (Mus musculus [27]): inactive; Activity (Mus musculus [28]): 32.5%; Activity (Mus musculus [29]): Non-toxic; Activity (Mus musculus [30]): Non-toxic; Activity (Rattus norvegicus [31]): Active; Activity (Mus musculus [32]): 67.5%; ED50 (Rattus norvegicus [33]): 16.4 mg/kg; Activity (Mus musculus [34]): inactive
CC(C)(C)CC(=O)Nc1ccc(S(N)(=O)=O)cc1 | 91.1 | 8.6 | Non-toxic | 8.9 | 3.7 | 91.4 | inactive | inactive | 15 | >53.2 | Non-toxic | Non-toxic | inactive | Non-toxic | Active | inactive | inactive | inactive | Active | Active | Activity (Mus musculus [25]): inactive; Activity (Mus musculus [26]): Non-toxic; Activity (Mus musculus [28]): 8.4%; Activity (Mus musculus [29]): Non-toxic; Activity (Mus musculus [30]): Non-toxic; Activity (Mus musculus [32]): 91.6%; ED50 (Rattus norvegicus [33]): 9.4 mg/kg; Activity (Mus musculus [34]): inactive
